The results in this text go back to ChEMBL document CHEMBL5674883, “The Heterochromatin Landscape in Migrating Cells and the Importance of H3K27me3 for Associated Transcriptome Alterations” (Cells, 2018).

Holding throughout (assay type): cell-based
Assay [1] deals with Histone-lysine N-methyltransferase EZH2 (Mus musculus) (UniProt Q61188). Description: Inhibition of EZH2 in mouse B16-F1 migrating cells assessed as fold change in H3K27me3-buffered regulated Rev3l-mRNA expression at 3 uM measured by ChIP-seq analysis relative to control cells. An outline of the steps: (§1)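 Confluent B16-F1 cells on fibronectin-coated plates, cultured at 37 °C and 7% CO2, were scratched at multiple sites to induce migration. They were then held 3 h in growth medium containing 3 µM GSK343, with the inhibitor added 3 h before lysis. Unscratched cells served as controls. Poly A mRNA was analysed by RNA-seq (n=3 GSK343, n=5 controls). Linear models removed batch effects, and buffered genes were those altered only under GSK343 (FDR <0.05, fold change >1.3).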

The target is the same in assay [2]. As to the kind of experiment: Inhibition of EZH2 in mouse B16-F1 migrating cells assessed as fold change in H3K27me3-independent regulated Nr4a3-mRNA expression at 3 uM measured by ChIP-seq analysis relative to control cells. The gist of the method:
(§2)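 Confluent B16-F1 cells on fibronectin-coated plates were scratched at multiple sites, washed once with DMEM and left to migrate 3 h in growth medium (37 °C, 7% CO2); unscratched cells served as control. GSK343 (3 µM) was added 3 h before lysis. Poly A mRNA was sequenced (RNA-seq), with 5 replicates for untreated and 3 for treated cells. Differential expression was called by linear model with batch correction, at FDR <0.05 and fold change ≥1.3.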

Assay [3] shares this target. Description: Inhibition of EZH2 in mouse B16-F1 migrating cells assessed as fold change in H3K27me3-buffered regulated Slc26a2-mRNA expression at 3 uM measured by […] analysis relative to control cells. The gist of the method: as §2
Assay [4] shares this target. As to the kind of experiment: Inhibition of EZH2 in mouse B16-F1 migrating cells assessed as fold change in H3K27me3-buffered regulated Foxa1-mRNA expression at 3 uM measured by […] analysis relative to control cells. The gist of the method:
as §1

Assay [5] has the same target. Description: Inhibition of EZH2 in mouse B16-F1 migrating cells assessed as fold change in H3K27me3-independent regulated Pwwp2b-mRNA expression at 3 uM measured by […] analysis relative to control cells. An outline of the steps: as §2
For assay [6] the target is unchanged. As to the kind of experiment: Inhibition of EZH2 in mouse B16-F1 migrating cells assessed as fold change in H3K27me3-buffered regulated Rassf1-mRNA expression at 3 uM measured by […] analysis relative to control cells. The gist of the method: as §1
For assay [7] the target is unchanged. Description: Inhibition of EZH2 in mouse B16-F1 migrating cells assessed as fold change in H3K27me3-buffered regulated Mef2d-mRNA expression at 3 uM measured by […] analysis relative to control cells. An outline of the steps: as §1
The target is the same in assay [8]. As to the kind of experiment: Inhibition of EZH2 in mouse B16-F1 migrating cells assessed as fold change in H3K27me3-buffered regulated Ttc14-mRNA expression at 3 uM measured by ChIP-seq analysis relative to control cells. The gist of the method:
as §2

Assay [9] has the same target. As to the kind of experiment: Inhibition of EZH2 in mouse B16-F1 migrating cells assessed as fold change in H3K27me3-independent regulated Selenbp1-mRNA expression at 3 uM measured by […] analysis relative to control cells. An outline of the steps: as §2
For assay [10] the target is unchanged. As to the kind of experiment: Inhibition of EZH2 in mouse B16-F1 migrating cells assessed as fold change in H3K27me3-independent regulated Aldoc-mRNA expression at 3 uM measured by ChIP-seq analysis relative to control cells. The gist of the method: as §2
The target is the same in assay [11]. Description: Inhibition of EZH2 in mouse B16-F1 migrating cells assessed as fold change in H3K27me3-buffered regulated 1810032O08Rik-mRNA expression at 3 uM measured by […] analysis relative to control cells. The gist of the method:
as §1

The target in assay [12] is T1, RNA polymerase II (Mus musculus) (UniProt P08775+Q8CFI7+P97760+A0A3Q4L2S8+Q80UW8+P61219+P62488+Q923G2+P60898+O08740+Q63871+P62876). As to the kind of experiment: Inhibition of RNA polymerase II in mouse B16-F1 migrating cells assessed as fold change in Kcnab2-RNA stability at 0.1 mM measured by ChIP-seq analysis relative to control cells. An outline of the steps: (§3)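 Mouse B16-F1 melanoma cells grown to confluence on fibronectin in DMEM/10% FCS at 37 °C, 7% CO2. Migration induced by multiple scratches and 3 h incubation; unscratched controls. DRB 0.1 mM added 3 h before lysis. RNA from poly A-selected mRNA was sequenced (RNA-seq, three replicates per DRB group). Fold change computed for DRB-treated migrating vs DRB-treated control cells; cutoffs fold change >1.3, FDR <0.05.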

In assay [13] the target is T1, RNA polymerase II (Mus musculus). As to the kind of experiment: Inhibition of RNA polymerase II in mouse B16-F1 migrating cells assessed as fold change in Vps72-RNA stability at 0.1 mM measured by […] analysis relative to control cells.
Assay [14] has the same target. Description: Inhibition of RNA polymerase II in mouse B16-F1 migrating cells assessed as fold change in Rps15-RNA stability at 0.1 mM measured by […] analysis relative to control cells.
The target is the same in assay [15]. Description: Inhibition of RNA polymerase II in mouse B16-F1 migrating cells assessed as fold change in Gulp1-RNA stability at 0.1 mM measured by ChIP-seq analysis relative to control cells.
For assay [16] the target is unchanged. Description: Inhibition of RNA polymerase II in mouse B16-F1 migrating cells assessed as fold change in Cul4b-RNA stability at 0.1 mM measured by […] analysis relative to control cells. The gist of the method: as §3
The target is the same in assay [17]. As to the kind of experiment: Inhibition of RNA polymerase II in mouse B16-F1 migrating cells assessed as fold change in Shprh-RNA stability at 0.1 mM measured by […] analysis relative to control cells.
For assay [18] the target is unchanged. As to the kind of experiment: Inhibition of RNA polymerase II in mouse B16-F1 migrating cells assessed as fold change in Ptbp2-RNA stability at 0.1 mM measured by […] analysis relative to control cells.
Assay [19] shares this target. Description: Inhibition of RNA polymerase II in mouse B16-F1 migrating cells assessed as fold change in AU019823-RNA stability at 0.1 mM measured by […] analysis relative to control cells.
The target is the same in assay [20]. Description: Inhibition of RNA polymerase II in mouse B16-F1 migrating cells assessed as fold change in Repin1-RNA stability at 0.1 mM measured by […] analysis relative to control cells.
Assay [21] shares this target. Description: Inhibition of RNA polymerase II in mouse B16-F1 migrating cells assessed as fold change in Abi1-RNA stability at 0.1 mM measured by […] analysis relative to control cells.
For assay [22] the target is unchanged. As to the kind of experiment: Inhibition of RNA polymerase II in mouse B16-F1 migrating cells assessed as fold change in Rpl7-RNA stability at 0.1 mM measured by […] analysis relative to control cells.
The target is the same in assay [23]. Description: Inhibition of RNA polymerase II in mouse B16-F1 migrating cells assessed as fold change in Rest-RNA stability at 0.1 mM measured by […] analysis relative to control cells.
For assay [24] the target is unchanged. As to the kind of experiment: Inhibition of RNA polymerase II in mouse B16-F1 migrating cells assessed as fold change in Borcs8-RNA stability at 0.1 mM measured by […] analysis relative to control cells. An outline of the steps:
as §3

Histone-lysine N-methyltransferase EZH2 (Mus musculus), sequence (Q61188 whole entry): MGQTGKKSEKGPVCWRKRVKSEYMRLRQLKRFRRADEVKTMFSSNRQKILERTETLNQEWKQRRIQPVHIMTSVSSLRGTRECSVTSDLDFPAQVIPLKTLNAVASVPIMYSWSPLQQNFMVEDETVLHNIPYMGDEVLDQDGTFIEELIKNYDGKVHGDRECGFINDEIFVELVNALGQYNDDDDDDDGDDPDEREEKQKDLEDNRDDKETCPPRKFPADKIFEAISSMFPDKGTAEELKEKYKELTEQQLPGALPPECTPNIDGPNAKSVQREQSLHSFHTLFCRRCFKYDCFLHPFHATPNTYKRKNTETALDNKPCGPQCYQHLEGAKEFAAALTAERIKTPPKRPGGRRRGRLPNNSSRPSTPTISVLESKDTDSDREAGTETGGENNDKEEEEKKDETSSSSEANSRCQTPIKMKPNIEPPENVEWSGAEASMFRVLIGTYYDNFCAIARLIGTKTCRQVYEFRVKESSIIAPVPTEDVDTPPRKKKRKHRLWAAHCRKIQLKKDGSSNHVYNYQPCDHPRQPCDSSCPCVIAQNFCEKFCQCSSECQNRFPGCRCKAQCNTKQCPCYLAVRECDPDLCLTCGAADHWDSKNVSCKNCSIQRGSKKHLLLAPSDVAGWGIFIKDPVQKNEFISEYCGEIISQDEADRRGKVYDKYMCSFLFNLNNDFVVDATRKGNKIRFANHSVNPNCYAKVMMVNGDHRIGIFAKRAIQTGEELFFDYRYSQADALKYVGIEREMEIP

As to `CCCc1cc(C)[nH]c(=O)c1CNC(=O)c1cc(-c2ccnc(N3CCN(C)CC3)c2)cc2c1cnn2C(C)C`, the log2FC in assay [1] was -0.47; in assay [2] it was 0.74; in assay [3], 0.38; in assay [4] it was -0.77; in assay [5], 0.46; in assay [6], -0.52. For the same compound, the log2FC is 0.41 in assay [7]; -0.44 in assay [8]; 1.01 in [9]; 0.69 in [10]; -1.08 in [11].
Take `OC[C@H]1O[C@@H](n2cnc3cc(Cl)c(Cl)cc32)[C@H](O)[C@@H]1O`: the log2FC in [12] is 0.49; in assay [13], 0.46; in assay [14], 0.53; in [15], -0.97; in assay [16] it was -0.49; in [17] it was -0.62. Besides, the log2FC in assay [18] is -0.56; in [19] it was -0.59; in [20], -0.71; in [21], -0.62; in [22], 0.41; in assay [23], -0.79. In addition, the log2FC in assay [24] came out at 0.57.
